This is an account of results in ChEMBL document CHEMBL3779767, “Identification of potent and selective MTH1 inhibitors” (Bioorg Med Chem Lett, 2016).

Data set [1] concerns MRC5. Description: Cytotoxicity against human MRC5 cells assessed as change in phenotypic response. It counts as cell-based.
Data set [2] concerns HCT-116. As to the kind of experiment: Antiproliferative activity against human HCT116 cells assessed as change in phenotypic response. It is filed as functional, cell-based.
The test system of data set [3] is SW480. As to the kind of experiment: Antiproliferative activity against human SW480 cells assessed as change in phenotypic response. It is filed as functional, cell-based.
In data set [4] the test system is A549. As to the kind of experiment: Antiproliferative activity against human A549 cells assessed as change in phenotypic response. It is filed as functional, cell-based.
Data set [5] has as its system HeLa. Description: Antiproliferative activity against human HeLa cells assessed as change in phenotypic response. It counts as functional, cell-based.
For data set [6], the system named is BJ. Description: Cytotoxicity against human BJ cells assessed as change in phenotypic response. It is filed as cell-based.
The nature of data set [7]: Cytotoxicity against human WI38 cells assessed as change in phenotypic response. It counts as cell-based. Conditions: wi-38.
Data set [8] deals with SAOS-2. Description: Antiproliferative activity against human Saos2 cells assessed as change in phenotypic response. It counts as functional, cell-based.
In data set [9] the test system is HMEC. As to the kind of experiment: Cytotoxicity against human HMEC cells assessed as change in phenotypic response. It is filed as cell-based.
Data set [10] concerns NCI-H460. As to the kind of experiment: Antiproliferative activity against human NCI-H460 cells assessed as change in phenotypic response. It is filed as functional, cell-based.
Data set [11] relates to MDA-MB-231. Description: Antiproliferative activity against human MDA-MB-231 cells assessed as change in phenotypic response. It is filed as functional, cell-based.
Data set [12] can be described thus: Cytotoxicity against human 293T cells assessed as change in phenotypic response. It is filed as cell-based. The settings on record: hek-293t.
The subject of data set [13] is U2OS. As to the kind of experiment: Antiproliferative activity against human U2OS cells assessed as change in phenotypic response. It is filed as functional, cell-based.
Data set [14] can be described thus: Cytotoxicity against human 293T cells assessed as change in phenotypic response measured after prolonged treatment. It counts as cell-based. The settings on record: hek-293t.
The nature of data set [15]: Half life in human liver microsomes. It is filed as ADME. In a few lines:
(§1)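 Incubated with human or mouse liver microsomes; the read-out was intrinsic clearance alongside half-life, given in hours.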
For orientation: Microsomes from liver hold many membrane-bound enzymes, among them those of drug oxidation.

The nature of data set [16]: Half life in human plasma. It counts as ADME, cell-free. The procedure, abridged:
(§2)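 Plasma stability was measured in human and rat plasma, with half-life reported in hours.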

The test system of data set [17] is MDA-MB-231. As to the kind of experiment: Antiproliferative activity against human MDA-MB-231 cells assessed as change in phenotypic response measured after prolonged treatment. It is filed as functional, cell-based.
The test system of data set [18] is MRC5. Description: Cytotoxicity against human MRC5 cells assessed as change in phenotypic response up to 50 uM. It counts as cell-based.
In data set [19] the test system is SAOS-2. As to the kind of experiment: Antiproliferative activity against human Saos2 cells assessed as change in phenotypic response measured after prolonged treatment. It is filed as functional, cell-based.
Data set [20] relates to SW480. As to the kind of experiment: Antiproliferative activity against human SW480 cells assessed as change in phenotypic response up to 50 uM. It counts as functional, cell-based.
The test system of data set [21] is SAOS-2. As to the kind of experiment: Antiproliferative activity against human Saos2 cells assessed as change in phenotypic response up to 50 uM. It is filed as functional, cell-based.
Data set [22] deals with SW480. Description: Antiproliferative activity against human SW480 cells assessed as change in phenotypic response measured after prolonged treatment. It counts as functional, cell-based.
Data set [23] deals with U2OS. As to the kind of experiment: Antiproliferative activity against human U2OS cells assessed as change in phenotypic response up to 50 uM. It is filed as functional, cell-based.
In data set [24] the test system is HeLa. As to the kind of experiment: Antiproliferative activity against human HeLa cells assessed as change in phenotypic response up to 50 uM. It is filed as functional, cell-based.
The subject of data set [25] is HMEC. Description: Cytotoxicity against human HMEC cells assessed as change in phenotypic response up to 50 uM. It counts as cell-based.
Data set [26] concerns A549. Description: Antiproliferative activity against human A549 cells assessed as change in phenotypic response up to 50 uM. It is filed as functional, cell-based.
Data set [27] relates to BJ. Description: Cytotoxicity against human BJ cells assessed as change in phenotypic response up to 50 uM. It is filed as cell-based.
In data set [28] the test system is NCI-H358. As to the kind of experiment: Antiproliferative activity against human NCI-H358 cells assessed as change in phenotypic response measured after prolonged treatment. It is filed as functional, cell-based.
Data set [29] can be described thus: Permeability across MDCK cells. It is filed as ADME, cell-based, Canis lupus familiaris. The settings on record: dog, read-out: permeability. In a few lines: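 Measured across a confluent MDCK cell monolayer; apparent permeability is reported together with the efflux ratio.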
Data set [30] concerns UOK 262. As to the kind of experiment: Antiproliferative activity against human UOK 262 cells assessed as change in phenotypic response up to 50 uM. It counts as functional, cell-based.
A short description of data set [31]: Half life in mouse liver microsomes. It is filed as ADME. In a few lines:
as §1

Data set [32] has as its system HCT-116. Description: Antiproliferative activity against human HCT116 cells assessed as change in phenotypic response measured after prolonged treatment. It is filed as functional, cell-based.
Data set [33] has as its system NCI-H460. Description: Antiproliferative activity against human NCI-H460 cells assessed as change in phenotypic response up to 50 uM. It is filed as functional, cell-based.
Data set [34] has as its system HCT-116. Description: Antiproliferative activity against human HCT116 cells assessed as change in phenotypic response up to 50 uM. It is filed as functional, cell-based.
Data set [35] can be described thus: Cytotoxicity against human WI38 cells assessed as change in phenotypic response measured after prolonged treatment. It counts as cell-based. The settings on record: wi-38.
Data set [36] has as its system Liver microsome. Description: Intrinsic clearance in human liver microsomes. It counts as ADME.
Data set [37] can be described thus: Efflux ratio of permeability in MDCK cells. It counts as ADME, cell-based, Canis lupus familiaris. Conditions: dog. In a few lines: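 Permeability measured across a confluent MDCK cell monolayer, with the efflux ratio reported alongside the permeability value.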
Data set [38] relates to BJ. As to the kind of experiment: Cytotoxicity against human BJ cells assessed as change in phenotypic response measured after prolonged treatment. It counts as cell-based.
Data set [39] is described as follows: Intrinsic clearance in mouse liver microsomes. It counts as ADME.
Data set [40] is described as follows: Cytotoxicity against human 293T cells assessed as change in phenotypic response up to 50 uM. It counts as cell-based. The settings on record: hek-293t.
A short description of data set [41]: Half life in rat plasma. It is filed as ADME, cell-free. The procedure, abridged:
as §2

A short description of data set [42]: Plasma protein binding in human. It is filed as ADME, cell-free. Conditions: read-out: PPB (converted).
In data set [43] the test system is HMEC. As to the kind of experiment: Cytotoxicity against human HMEC cells assessed as change in phenotypic response measured after prolonged treatment. It counts as cell-based.
Data set [44] has as its system MRC5. As to the kind of experiment: Cytotoxicity against human MRC5 cells assessed as change in phenotypic response measured after prolonged treatment. It counts as cell-based.
The nature of data set [45]: Cytotoxicity against human WI38 cells assessed as change in phenotypic response up to 50 uM. It is filed as cell-based. Conditions: wi-38.
In data set [46] the test system is HeLa. Description: Antiproliferative activity against human HeLa cells assessed as change in phenotypic response measured after prolonged treatment. It is filed as functional, cell-based.
Data set [47] deals with NCI-H358. Description: Antiproliferative activity against human NCI-H358 cells assessed as change in phenotypic response up to 50 uM. It counts as functional, cell-based.
Data set [48] deals with A549. As to the kind of experiment: Antiproliferative activity against human A549 cells assessed as change in phenotypic response measured after prolonged treatment. It is filed as functional, cell-based.
Data set [49] deals with U2OS. As to the kind of experiment: Antiproliferative activity against human U2OS cells assessed as change in phenotypic response measured after prolonged treatment. It counts as functional, cell-based.
The subject of data set [50] is NCI-H460. Description: Antiproliferative activity against human NCI-H460 cells assessed as change in phenotypic response measured after prolonged treatment. It is filed as functional, cell-based.
Data set [51] concerns MDA-MB-231. As to the kind of experiment: Antiproliferative activity against human MDA-MB-231 cells assessed as change in phenotypic response up to 50 uM. It counts as functional, cell-based.
The subject of data set [52] is UOK 262. Description: Antiproliferative activity against human UOK 262 cells assessed as change in phenotypic response measured after prolonged treatment. It is filed as functional, cell-based.
Data set [53] can be described thus: Plasma protein binding in human plasma at 10 uM after 4 hrs by LC-MS/MS analysis. It counts as ADME, cell-free. The settings on record: read-out: PPB (converted).
Data set [54] has as its system Liver microsome. Description: Intrinsic clearance in human liver microsomes at 1 uM up to 40 mins by LC-MS/MS analysis. It is filed as ADME.

The structures appear in SMILES notation. Calls of active or inactive are those of the source.

As usually defined, the half-life is the time needed for the level to fall by half in the phase considered. Read a low half-life as rapid decline. Usually efflux ratio stands for the permeability from basolateral to apical divided by that in the opposite direction, in the common usage.

For `Nc1nc(NC2CC2)cc(-c2cccc(Cl)c2Cl)n1`, the Activity entry (with MRC5 [1]; in the data set on BJ [6]; in data set [7]; in the data set with HMEC [9]; in data set [12]) was “Toxic” in each case. The outcome in the data set with HCT-116 [2], in the data set on SW480 [3], in the data set on A549 [4], with HeLa [5], in the data set on SAOS-2 [8] and with NCI-H460 [10] was Active. Besides, the outcome in the data set with MDA-MB-231 [11] and with U2OS [13] was Active.

As for `Cc1cnc(N)nc1OCC(C)(C)C`, the Activity entry (in [14]; with MRC5 [18]; in the data set on HMEC [25]; in the data set on BJ [27]; in [35]; with BJ [38]) was “Non-toxic” in each case. Moreover, the Activity result (in data set [40]; in the data set on HMEC [43]; in the data set on MRC5 [44]; in [45]) was “Non-toxic” each time. The half-life in [15] was 0.5 h; in data set [16], 19 h; in data set [31], 0.3 h; in data set [41], 20 h. In addition, the result with MDA-MB-231 [17], with SAOS-2 [19], in the data set on SW480 [20], in the data set with SAOS-2 [21], in the data set with SW480 [22] and with U2OS [23] was inactive. The result with HeLa [24], in the data set on A549 [26], in the data set on NCI-H358 [28], in the data set on UOK 262 [30], with HCT-116 [32] and in the data set with NCI-H460 [33] was inactive. For the same compound, the outcome in the data set with HCT-116 [34], with HeLa [46], in the data set with NCI-H358 [47], in the data set on A549 [48], in the data set with U2OS [49] and with NCI-H460 [50] was inactive. For the same compound, the result with MDA-MB-231 [51] and in the data set with UOK 262 [52] was inactive. In addition, the Papp in [29] came to 37 ×10⁻⁶ cm/s. In addition, the values for the CLH (in the data set with Liver microsome [36]; in [39]) were 82 µL/min/mg and 280 µL/min/mg, respectively. Besides, in data set [37], the efflux ratio was determined as 0.8. Also, the fraction unbound in [42] is 0.06.

For `CNc1cc(-c2cccc(Cl)c2Cl)nc(N)n1`, the Activity result (in the data set with MRC5 [1]; in the data set on BJ [6]; in [7]; in the data set on HMEC [9]; in [12]) was “Toxic” in each case. The result in the data set on HCT-116 [2], with SW480 [3], in the data set with A549 [4], in the data set on HeLa [5], in the data set with SAOS-2 [8] and with NCI-H460 [10] was Active. Moreover, the result in the data set on MDA-MB-231 [11] and with U2OS [13] was Active. Besides, the Papp in [29] was found to be 30 ×10⁻⁶ cm/s. Moreover, in data set [37], the efflux ratio worked out at 0.8. The fraction unbound at 4 h, 10 µM in data set [53] was 0.08. The compound further had a CLH in the data set with Liver microsome [54] of 54 µL/min/mg.
